Data taken from ChEMBL document CHEMBL1126875, “Synthesis and LTB4 receptor antagonist activities of the naturally occurring LTB4 receptor antagonist Leucettamine A and related analogues” (J Med Chem, 1993).

Key:
[1] = target: T1, Leukotriene B4 receptor 1 (Homo sapiens, UniProt Q15722); test: Binding affinity against Leukotriene B4 receptor on intact differentiated U-937 cells in competitive binding assay with [3H]LTB4; assay type: cell-based
How it was run: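 Differentiated U-937 cells (1.3% DMSO, 3–4 days), washed; 10⁶ intact cells incubated in HBSS with 0.1% ovalbumin and 0.2 nM [³H]LTB₄, 20 min at 0 °C. Nonspecific binding defined with 1 μM unlabeled LTB₄. Filtration then scintillation counting. IC₅₀ converted to Ki by Cheng–Prusoff.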

U-937 [2] = test: Inhibition of [3H]LTB4 binding in whole cells; conditions: Homo sapiens
U-937 [3] = test: Inhibition of [3H]LTB4 binding in whole cells (U-937); conditions: Homo sapiens
[4] = target: T1, Leukotriene B4 receptor 1; test: Binding affinity against Leukotriene B4 receptor on U-937 cell membrane preparations in competitive binding assay with [3H]LTB4

T1 sequence (Q15722 whole entry): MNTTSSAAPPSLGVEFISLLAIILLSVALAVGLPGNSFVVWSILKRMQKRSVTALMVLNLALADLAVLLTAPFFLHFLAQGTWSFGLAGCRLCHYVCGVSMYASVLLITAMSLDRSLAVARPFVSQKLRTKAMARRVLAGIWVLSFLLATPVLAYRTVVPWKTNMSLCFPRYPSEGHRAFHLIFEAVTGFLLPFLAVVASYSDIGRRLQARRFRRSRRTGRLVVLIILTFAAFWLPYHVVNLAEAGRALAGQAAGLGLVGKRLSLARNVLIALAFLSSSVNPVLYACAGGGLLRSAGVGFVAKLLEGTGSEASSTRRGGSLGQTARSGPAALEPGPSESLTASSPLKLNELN

| Compound | Ki [1] | IC50 (U-937 [2]) | IC50 (U-937 [3]) | Ki [4] |
| --- | --- | --- | --- | --- |
| Cn1c(N)nc(Cc2ccccc2)c1Cc1ccccc1 | 19 µM | 30 µM |  |  |
| CCCCCCn1c(N)nc(Cc2ccccc2)c1Cc1ccccc1 |  |  | > 100 µM |  |
| Cn1c(N)nc(Cc2ccc3c(c2)OCO3)c1Cc1ccc2c(c1)OCO2 [LEUCETTAMINE A] | 3.5 µM | 5.2 µM |  |  |
| COc1ccc(/C=C/CCCCOc2ccc(C(=O)c3cccc(C(=O)O)c3)cc2CCC(=O)O)cc1 |  |  |  | 360 nM |
| COc1cccc(Cc2nc(N)n(C)c2Cc2ccccc2)c1 | 27 µM | 40 µM |  |  |
| Nc1nc(Cc2ccccc2)c(Cc2ccccc2)[nH]1 | 9 µM | 13 µM |  |  |
| Cn1c(N)nc(Cc2ccc(CCCCO)cc2)c1Cc1ccccc1 | 2.4 µM | 3.8 µM |  |  |
| Cc1[nH]c(N)nc1Cc1ccccc1 |  | > 100 µM |  |  |
| Cn1cc(Cc2ccccc2)nc1N |  | > 100 µM |  |  |
